Assay results: PMC3873039 (Anti-Cancer Agents in Medicinal Chemistry, 2013)

How the values were obtained:
non-tumor cells (CD34+) = test: NucView caspase 3 activity assay by flow cytometry; type: cell-based; details: 24 h; for EC50: read-out: AP50 (50% induction of apoptosis), Caspase 3 activity assay (C3); for The lowest dose of polyphenols at which there was a significant induction of apoptosis compared to the vehicle control: CD34+ non-tumour control cells, caspase 3 activity, p<0.05
MOLT-3 [1] = test: Hoechst 33342 nuclear morphological analysis of apoptosis; type: cell-based; details: Homo sapiens, MOLT-3, 24 h, read-out: AP50 (50% induction of apoptosis), Hoechst 33342 staining (Hoe)
Summary of the method: (§1)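 Seeded at 0.5 x 10⁶ cells/well in 12-well plates and treated 24 h. Cells were pelleted (400 g, 5 min, 4 °C), washed in PBS, fixed in 4% paraformaldehyde, cytospun, air-dried, then stained with 10 μg/ml Hoechst 33342 for 10 min in the dark. Fluorescence microscopy: 200 cells counted, scored by condensed/intense nuclei, shrinkage, blebbing and apoptotic bodies. % apoptotic nuclei calculated. AP50 = concentration giving 50% apoptotic cells.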

THP-1 [2] = test: as above; type: cell-based; details: Homo sapiens, THP-1, 24 h, read-out: AP50 (50% induction of apoptosis), Hoechst 33342 staining (Hoe)
Summary of the method: as §1

KG1a [3] = test: NucView caspase 3 activity assay by flow cytometry; type: cell-based, human; details: 24 h; for EC50: Homo sapiens, KG-1a, read-out: AP50 (50% induction of apoptosis), Caspase 3 activity assay (C3); for The lowest dose of polyphenols at which there was a significant induction of apoptosis compared to the vehicle control: KG1a, caspase 3 activity, p<0.05
Summary of the method: (§2)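 Seeded at 0.5 x 10⁶ cells/well and treated 24 h, with series of 0–50 or 0–250 µM depending on compound. Normalized to vehicle (0% apoptosis). Mean ± STD, three independent experiments in triplicate. One-way ANOVA/Tukey, p<0.05. AP50 = concentration giving 50% apoptotic cells.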

U937 [4] = test: CellTiter-Glo luminescent cell viability assay; type: cell-based, human; details: U937, 24 h, doses 0, 2, 10, 50, 250, 500 µM, p<0.05
Summary of the method: (§3)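 Cells grown in RPMI 1640 with 10% FBS, 1.5 mM L-glutamine and penicillin/streptomycin at 37 °C, 5% CO2. Seeded at 2.5 x 10³ cells/well and exposed 24 h to ethanol-dissolved test compound (0, 2, 10, 50, 250, 500 µM) with 0.1% ethanol vehicle. ATP luminescence normalized to vehicle (100%). IC50 taken from linear regression. Lowest significant dose set by one-way ANOVA/Tukey, p<0.05. Triplicates, three independent experiments.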

THP-1 [5] = test: NucView caspase 3 activity assay by flow cytometry; type: cell-based, human; details: for EC50: Homo sapiens, THP-1, 24 h, read-out: AP50 (50% induction of apoptosis), Caspase 3 activity assay (C3); for The lowest dose of polyphenols at which there was a significant induction of apoptosis compared to the vehicle control: THP-1, caspase 3 activity, 24 h, p<0.05
Summary of the method: as §2

K562 [6] = test: Cell cycle analysis, propidium iodide flow cytometry; type: cell-based, human; details: K562, IC50 dose, 24 h
Summary of the method: (§4)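 Seeded at 0.5 x 10^6 cells per well in 12-well plates and treated 24 h at the IC50 concentration of each test compound from CellTiter-Glo. Cells were pelleted (400 g, 5 min), PBS-washed and fixed in 80% ethanol overnight at -20 °C. Staining used 50 µg/mL PI plus RNase overnight at 4 °C.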

U937 [7] = test: as above; type: cell-based, human; details: U937, IC50 dose, 24 h; vehicle control G0/G1 = 44.03%
Summary of the method: as §4

THP-1 [8] = test: as above; type: cell-based, human; details: THP-1, IC50 dose, 24 h
Summary of the method: as §4

K562 [9] = test: NucView caspase 3 activity assay by flow cytometry; type: cell-based, human; details: for EC50: Homo sapiens, K562, 24 h, read-out: AP50 (50% induction of apoptosis), Caspase 3 activity assay (C3); for The lowest dose of polyphenols at which there was a significant induction of apoptosis compared to the vehicle control: K562, caspase 3 activity, 24 h, p<0.05
Summary of the method: as §2

CCRF-CEM [10] = test: NucView caspase 3 activity assay by flow cytometry; type: cell-based, human; details: 24 h; for EC50: Homo sapiens, read-out: AP50 (50% induction of apoptosis), Caspase 3 activity assay (C3); for The lowest dose of polyphenols at which there was a significant induction of apoptosis compared to the vehicle control: caspase 3 activity, p<0.05
Summary of the method: as §2

JURKAT [11] = test: NucView caspase 3 activity assay by flow cytometry; type: cell-based, human; details: 24 h; for EC50: Homo sapiens, Jurkat, read-out: AP50 (50% induction of apoptosis), Caspase 3 activity assay (C3); for The lowest dose of polyphenols at which there was a significant induction of apoptosis compared to the vehicle control: JURKAT, caspase 3 activity, p<0.05
Summary of the method: as §2

[12] = tested on: non-tumor progenitor cells (CD34+); test: Cell cycle analysis, propidium iodide flow cytometry; type: cell-based; details: 24 h, within the IC50 ranges used to treat the leukemic cell lines
MOLT-3 [13] = test: CellTiter-Glo luminescent cell viability assay; type: cell-based, human; details: MOLT-3, 24 h, doses 0, 2, 10, 50, 250, 500 µM, p<0.05
Summary of the method: as §3

HL60 [14] = test: Hoechst 33342 nuclear morphological analysis of apoptosis; type: cell-based; details: Homo sapiens, HL-60, 24 h, read-out: AP50 (50% induction of apoptosis), Hoechst 33342 staining (Hoe)
Summary of the method: as §1

KG1a [15] = test: as above; type: cell-based; details: Homo sapiens, KG-1a, 24 h, read-out: AP50 (50% induction of apoptosis), Hoechst 33342 staining (Hoe)
Summary of the method: as §1

CCRF-CEM [16] = test: Cell cycle analysis, propidium iodide flow cytometry; type: cell-based, human; details: IC50 dose, 24 h, vehicle control G0/G1 = 41.9%
Summary of the method: as §4

K562 [17] = test: Hoechst 33342 nuclear morphological analysis of apoptosis; type: cell-based; details: Homo sapiens, K562, 24 h, read-out: AP50 (50% induction of apoptosis), Hoechst 33342 staining (Hoe)
Summary of the method: as §1

HL60 [18] = test: NucView caspase 3 activity assay by flow cytometry; type: cell-based, human; details: for The lowest dose of polyphenols at which there was a significant induction of apoptosis compared to the vehicle control: HL60, caspase 3 activity, 24 h, p<0.05; for EC50: Homo sapiens, HL-60, 24 h, read-out: AP50 (50% induction of apoptosis), Caspase 3 activity assay (C3)
Summary of the method: as §2

K562 [19] = test: CellTiter-Glo luminescent cell viability assay; type: cell-based, human; details: K562, 24 h, doses 0, 2, 10, 50, 250, 500 µM, p<0.05
Summary of the method: as §3

U937 [20] = test: Hoechst 33342 nuclear morphological analysis of apoptosis; type: cell-based; details: Homo sapiens, U-937, 24 h, read-out: AP50 (50% induction of apoptosis), Hoechst 33342 staining (Hoe)
Summary of the method: as §1

KG1a [21] = test: Cell cycle analysis, propidium iodide flow cytometry; type: cell-based, human; details: IC50 dose, 24 h
Summary of the method: as §4

KG1a [22] = test: CellTiter-Glo luminescent cell viability assay; type: cell-based, human; details: 24 h; for IC50: Homo sapiens, KG-1a, read-out: IC50 (50% inhibition of cellular proliferation); for The lowest dose of polyphenols at which there was a significant inhibition of cell proliferation compared to the vehicle control: KG1a, doses 0, 2, 10, 50, 250, 500 µM, p<0.05
Summary of the method: as §3

JURKAT [23] = test: Hoechst 33342 nuclear morphological analysis of apoptosis; type: cell-based; details: Homo sapiens, 24 h, read-out: AP50 (50% induction of apoptosis), Hoechst 33342 staining (Hoe)
Summary of the method: as §1

`O=c1cc(-c2ccc(O)cc2)oc2cc(O)cc(O)c12` [Apigenin] was tested, and the EC50 (non-tumor cells (CD34+)) was over 250 µM, the “The lowest dose of polyphenols at which there was a significant induction of apoptosis compared to the vehicle control” value (non-tumor cells (CD34+)) was 250 µM and the EC50 (MOLT-3 [1]) was 125 µM. The EC50 (THP-1 [2]) was 220 µM, the EC50 (KG1a [3]) was 89 µM and the “The lowest dose of polyphenols at which there was a significant induction of apoptosis compared to the vehicle control” value (KG1a [3]) was 10 µM. The “The lowest dose of polyphenols at which there was a significant inhibition of cell proliferation compared to the vehicle control” value (U937 [4]) was 10 µM, the EC50 (THP-1 [5]) was 110 µM and the “The lowest dose of polyphenols at which there was a significant induction of apoptosis compared to the vehicle control” value (THP-1 [5]) was 10 µM. The “Percentage of cells in S phase of cell cycle (significant accumulation)” value (K562 [6]; vehicle control S = 32.06%) was “S =50.2%”, the “Percentage of cells in G0/G1 phase of cell cycle (significant accumulation)” value (U937 [7]) was “G0/G1 =59%” and the “Percentage of cells in G2/M phase of cell cycle (significant accumulation)” value (THP-1 [8]; vehicle control G2/M = 26.4%) was “G2/M =32%”. The EC50 (K562 [9]) was 150 µM, the “The lowest dose of polyphenols at which there was a significant induction of apoptosis compared to the vehicle control” value (K562 [9]) was 10 µM and the EC50 (CCRF-CEM [10]) was 50 µM. For the same compound, the “The lowest dose of polyphenols at which there was a significant induction of apoptosis compared to the vehicle control” value (CCRF-CEM [10]) was 10 µM, the EC50 (JURKAT [11]) was 35 µM and the “The lowest dose of polyphenols at which there was a significant induction of apoptosis compared to the vehicle control” value (JURKAT [11]) was 50 µM. The “Cell cycle arrest in non-tumour control cells” value [12] was “No Arrest ≤250µM”, the “The lowest dose of polyphenols at which there was a significant inhibition of cell proliferation compared to the vehicle control” value (MOLT-3 [13]) was 50 µM and the EC50 (HL60 [14]) was 129 µM. For the same compound, the EC50 (KG1a [15]) was 235 µM, the “Percentage of cells in G0/G1 phase of cell cycle (significant accumulation)” value (CCRF-CEM [16]) was “G0/G1 =52.2%” and the EC50 (K562 [17]) was 190 µM. The “The lowest dose of polyphenols at which there was a significant induction of apoptosis compared to the vehicle control” value (HL60 [18]) was 50 µM, the EC50 (HL60 [18]) was 84 µM and the “The lowest dose of polyphenols at which there was a significant inhibition of cell proliferation compared to the vehicle control” value (K562 [19]) was 10 µM. For the same compound, the EC50 (U937 [20]) was 130 µM, the “Percentage of cells in S phase of cell cycle (significant accumulation)” value (KG1a [21]; vehicle control S = 34.6%) was “S = 50%” and the IC50 (KG1a [22]) was 500 µM. The “The lowest dose of polyphenols at which there was a significant inhibition of cell proliferation compared to the vehicle control” value (KG1a [22]) was 10 µM and the EC50 (JURKAT [23]) was 90 µM.
With `O=c1cc(-c2ccccc2)oc2cc(O)cc(O)c12` [Chrysin] the EC50 (non-tumor cells (CD34+)) was over 250 µM, the “The lowest dose of polyphenols at which there was a significant induction of apoptosis compared to the vehicle control” value (non-tumor cells (CD34+)) was 250 µM and the EC50 (MOLT-3 [1]) was 38 µM. The EC50 (THP-1 [2]) was over 500 µM, the EC50 (KG1a [3]) was over 250 µM and the “The lowest dose of polyphenols at which there was a significant induction of apoptosis compared to the vehicle control” value (KG1a [3]) was 250 µM. For the same compound, the “The lowest dose of polyphenols at which there was a significant inhibition of cell proliferation compared to the vehicle control” value (U937 [4]) was 50 µM, the EC50 (THP-1 [5]) was over 250 µM and the “The lowest dose of polyphenols at which there was a significant induction of apoptosis compared to the vehicle control” value (THP-1 [5]) was 250 µM. The “Percentage of cells in G0/G1 phase of cell cycle (significant accumulation)” value (K562 [6]; vehicle control G0/G1 = 53.7%) was “G0/G1 =59%”, the “Percentage of cells in G0/G1 phase of cell cycle (significant accumulation)” value (U937 [7]) was “G0/G1 =70%” and the “Percentage of cells in G0/G1 phase of cell cycle (significant accumulation)” value (THP-1 [8]; vehicle control G0/G1 = 42.3%) was “G0/G1 =52.1%”. The EC50 (K562 [9]) was over 250 µM, the “The lowest dose of polyphenols at which there was a significant induction of apoptosis compared to the vehicle control” value (K562 [9]) was 250 µM and the EC50 (CCRF-CEM [10]) was 250 µM. For the same compound, the “The lowest dose of polyphenols at which there was a significant induction of apoptosis compared to the vehicle control” value (CCRF-CEM [10]) was 50 µM, the EC50 (JURKAT [11]) was 40 µM and the “The lowest dose of polyphenols at which there was a significant induction of apoptosis compared to the vehicle control” value (JURKAT [11]) was 50 µM. The “Cell cycle arrest in non-tumour control cells” value [12] was “No Arrest <250µM”, the “The lowest dose of polyphenols at which there was a significant inhibition of cell proliferation compared to the vehicle control” value (MOLT-3 [13]) was 50 µM and the EC50 (HL60 [14]) was 75 µM. For the same compound, the EC50 (KG1a [15]) was over 500 µM, the “Percentage of cells in G0/G1 phase of cell cycle (significant accumulation)” value (CCRF-CEM [16]) was “G0/G1 =49.4%” and the EC50 (K562 [17]) was over 500 µM. The “The lowest dose of polyphenols at which there was a significant induction of apoptosis compared to the vehicle control” value (HL60 [18]) was 50 µM, the EC50 (HL60 [18]) was 175 µM and the “The lowest dose of polyphenols at which there was a significant inhibition of cell proliferation compared to the vehicle control” value (K562 [19]) was 250 µM. The EC50 (U937 [20]) was 32 µM, the “Percentage of cells in G0/G1 phase of cell cycle (significant accumulation)” value (KG1a [21]; vehicle control G0/G1 = 44.6%) was “G0/G1 =50%” and the IC50 (KG1a [22]) was 335 µM. For the same compound, the “The lowest dose of polyphenols at which there was a significant inhibition of cell proliferation compared to the vehicle control” value (KG1a [22]) was 250 µM and the EC50 (JURKAT [23]) was 30 µM.
